# Screening results: PubChem BioAssay, several laboratories
# PostGolgi ctrl: growth inhibition of yeast control strain, primary screen, counter-screen for post-Golgi transport modulator project; 5% of 98,000 active; AID 738, 2007; inhibition, % at 10 µM; efflux-deficient yeast background strain, growth absorbance A615, 16 h
# Pyk2 oligo antag: antagonists of Pyk2 self-association, primary screen, Q293 cells, FERM NanoBiT luminescence, HTS. active compounds read low. 0.83% of 99,000 active. z-score (the deposit names both 25 µM and 10 µM);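 active means Z-score of -3 or lower, scaled per plate to the spread of control and sample wells; inactive means z-score above -3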;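 further: negative z-score means lost luminescence so less FERM oligomerization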
# Candida biofilm: clotrimazole potentiators killing Candida biofilms, primary screen, with clotrimazole, Alamar Blue | 0.14% of 85,000 active | C. albicans biofilm + clotrimazole | inhibition, % at 6 µM;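 active means inhibition above 20%; inactive means inhibition below 20%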;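 further: preformed 24 hr biofilms exposed to compound for 48 hr; 0% = biofilm without compound and 100% = blank killed by clotrimazole plus chlorhexidine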
# Ecoli tolC: growth inhibitors of E. coli tolC mutant, primary screen, strain BW25113 ΔtolC::kan, 384-well; OD615; growth inhibition, % at 10 µM (by protocol); 2.2% of 65,000 active;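 active means growth inhibition at or above a cutoff equal to the mean over every tested compound plus 3 SD, cut at about 60% in these data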;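 further: growth measured after 20 h incubation at 37 °C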
#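 Test system: tolC-deleted E. coli BW25113; medium: LB with kanamycin 50 µg/mL; compound: single-point testing at 10 µM; incubation: 20 h compound exposure of bacteria at 37 °C; signal: OD at 615 nm; evaluation: growth inhibition in percent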
# PostGolgi yeast: phenotypic screen on post-Golgi transport, primary screen; post-Golgi transport phenotypic cell assay; 0.9% of 98,000 active; AID 739, 2007; inhibition, % at 10 µM;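 further: yeast cells grown in 1536-well plates; yeast grown about 18 h at 30C before absorbance read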
# FAK blocker: FAK kinase inhibitors, primary screen, biochemical | Focal adhesion kinase 1 (Homo sapiens), Q05397 | biochemical FAK kinase activity assay | inhibition, %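 (tested at 7 µM)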 | 0.84% of 97,000 active; in the data active means inhibition above about 19%;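 further: 0% = DMSO and 100% = reference compound high control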
# Starred values were filed as active, the others as inactive; nt = no result shown. A selection: hits, their analogues and other compounds. The true share with any hit is near 6.9%. Unless noted, no stated cut-off is given here; in the data, active means inhibition above about 30%; inactive means the rest.
SMILES,PostGolgi ctrl,Pyk2 oligo antag,Candida biofilm,Ecoli tolC,PostGolgi yeast,FAK blocker
COc1ccc(C(=O)OC(C(=O)c2ccccc2)c2ccccc2)cc1 (centres undefined),66*,-2,nt,nt,-1,-2
COc1ccc(C(=O)C(C)N(C(=O)c2ccc(Cl)cc2Cl)N2C(=O)C3C4C=CC(C4)C3C2=O)cc1 (centres undefined),18,-0.46,nt,nt,-8,-2
Cc1onc(-c2ccccc2)c1C(=O)N1CCCN(C(=O)c2c(-c3ccccc3)noc2C)CC1,8,0.19,7,17,0,1
CC(C)CCN1CC(C(=O)NC(C)C)CC1=O (centres undefined),2,0.82,7,-14,-8,nt
COc1cccc(C2/C(=C(/O)c3ccccc3)C(=O)C(=O)N2CCCC(=O)O)c1 (centres undefined),2,-0.22,nt,-18,-3,-4
Cc1c(C#N)c(N=CN(C)C)c(C(=O)c2ccccc2)n1-c1ccc(Br)cc1,43*,0.19,6,nt,-3,1
N#Cc1cc2c(nc1SCC(O)CS(=O)(=O)Cc1ccc(Cl)cc1)CCCC2 (centres undefined),36*,-2.2,-1,nt,-3,1
CCOc1ccc2nc(N3CCC(C(=O)N4CCN(c5ncccn5)CC4)CC3)sc2c1,nt,nt,-1,8,nt,nt
COc1ccccc1C(=O)Nc1nnc(-c2ccc(Cl)cc2)o1,nt,nt,nt,44,nt,nt
Cn1nc(-c2ccc(N3CCOCC3)c(NC(=O)COc3ccccc3)c2)c2ccccc2c1=O,nt,nt,2,65*,nt,-1
COc1cc(CNC2CCCC2)cc(Cl)c1OCc1ccccc1Cl,33*,-0.64,nt,nt,8,3
CN1CCN(C(=O)c2ccc3c(c2)N(Cc2ccc(Cl)cc2)C(=O)c2ccccc2S3=O)CC1 (centres undefined),3,nt,4,4,-1,nt
CCCc1cc(=O)[nH]c(SCC(=O)c2cc(C)n(C(C)COC)c2C)n1 (centres undefined),49*,-0.23,7,10,-3,-8
CN(C)c1ccc(/C=C/C=C2/SC(=S)N(c3ccccc3)C2=O)cc1,11,-3*,nt,nt,6,-8
c1ccc(-n2ncc3c(N4CCN(CCOc5cccc6ccccc56)CC4)ncnc32)cc1,32*,-0.32,2,nt,1,2
Cc1ccnc(NS(=O)(=O)c2ccc(NS(=O)(=O)c3cccs3)cc2)n1,5,1.9,nt,-12,-3,9
C/C(N)=C(/C#N)C(=O)CSc1nc2cc(Cl)ccc2s1,44*,-0.05,nt,21,-12,15
O=C(CCSc1ccccc1)Nc1nnc(-c2ccccc2)o1,-3,nt,3,39,5,1
Cc1ccc(S(=O)(=O)N(C)c2ccc(C(=O)O)cc2)cc1,-2,0.16,6,-2,-2,-2
C(=N\N1CCN(C2c3ccccc3-c3ccccc32)CC1)/c1ccccn1,31*,-0.18,nt,nt,-9,4
O=C(CNCC1CCCO1)Nc1ccccc1N1CCOCC1 (centres undefined),-11,1.3,8,-17,3,5
Cc1cccc(C)c1OCC(O)Cn1c2ccccc2c2ccccc21 (centres undefined),50*,-0.15,nt,nt,-6,-7
CCOc1ccc(OCC)c(NC(=O)C2CCCN2S(=O)(=O)c2cccc3cccnc23)c1 (centres undefined),27,nt,8,19,6,1
COC(=O)c1sccc1NC(=O)CN1CCN(c2ccc(F)cc2)CC1,32*,0.22,8,54,-1,nt
CCn1c(Cc2ccccc2)nnc1SCC(=O)NC(C)(C)C,4,-0.28,3,-19,6,1
SMILES,PostGolgi ctrl,Pyk2 oligo antag,Candida biofilm,Ecoli tolC,PostGolgi yeast,FAK blocker
CCCCNC(=O)Nc1ccccn1,33*,-0.12,0,nt,4,-1
CC(=O)Nc1nc(-c2cccs2)cs1,1,0.35,0,1,6,-1
CCCCc1ccc(NC(=O)COCC)cc1,0,0.56,6,16,7,2
C=CCSc1nnc2c(n1)OC(c1c(C)[nH]n(-c3ccccc3)c1=O)Nc1ccccc1-2 (centres undefined),40*,-1.8,nt,nt,3,-2
Nc1cc(N)cc(-c2nc3ccccc3o2)c1,nt,nt,3,-9,nt,nt
O=C(C1CC1)N1CCc2cc(Br)cc(S(=O)(=O)N3CCCCCC3)c21,41*,-1,7,27,-1,nt
CCSc1nnc(NC(=O)CSc2nccn2-c2cccc(C)c2C)s1,17,nt,1,84*,-5,2
CC(CCc1ccco1)NC(=O)c1cc2c(-c3ccccc3F)nn(C)c2s1 (centres undefined),10,nt,12,25,-5,6
Cc1ccc(O)c(-c2cc(C(=O)Nc3ccc(S(=O)(=O)N4CC(C)OC(C)C4)cc3)[nH]n2)c1 (centres undefined),2,-0.49,14,-36,-9,0
COc1ccccc1-c1nnc2sc(COc3ccc(Cl)cc3)nn12,35*,-0.56,9,69*,11,-1
